Screening data (PubChem)
Compounds with a hit are over-represented: about 2.4% of the library has one in this group of screens.
DAGLB inh: blocks human DAGLB lipase activity | Q8NCG7 | HEK293T DAGLB membrane lysate, EnzChek fluorogenic substrate | inhibition, % at 5.17 µM | 340,000 tested, 0.059% active | AID 504411; in the data active = inhibition above about 34%
Target sequence (Q8NCG7 whole entry, looked up): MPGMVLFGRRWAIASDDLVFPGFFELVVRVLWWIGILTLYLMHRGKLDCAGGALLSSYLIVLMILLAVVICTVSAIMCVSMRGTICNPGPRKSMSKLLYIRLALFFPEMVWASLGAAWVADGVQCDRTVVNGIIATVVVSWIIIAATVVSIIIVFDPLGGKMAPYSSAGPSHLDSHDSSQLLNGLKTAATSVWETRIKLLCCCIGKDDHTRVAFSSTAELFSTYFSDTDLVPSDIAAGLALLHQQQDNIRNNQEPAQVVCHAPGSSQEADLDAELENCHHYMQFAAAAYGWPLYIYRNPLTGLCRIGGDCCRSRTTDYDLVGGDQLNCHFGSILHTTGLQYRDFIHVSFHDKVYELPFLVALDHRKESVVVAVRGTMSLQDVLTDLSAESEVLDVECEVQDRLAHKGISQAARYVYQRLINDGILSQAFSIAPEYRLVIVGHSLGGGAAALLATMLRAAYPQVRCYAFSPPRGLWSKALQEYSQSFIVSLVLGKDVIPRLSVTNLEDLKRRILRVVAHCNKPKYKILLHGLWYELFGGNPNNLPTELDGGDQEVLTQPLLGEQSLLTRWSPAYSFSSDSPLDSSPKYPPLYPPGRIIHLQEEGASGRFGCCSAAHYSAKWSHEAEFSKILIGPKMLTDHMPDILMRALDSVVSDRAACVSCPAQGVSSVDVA
MIN6 prolif: induces beta-cell replication in MIN6 cells. MIN6 cells proliferation, ATPlite luminescence, 48 h; cells starved in 0.2% serum; 100% = growth in 10% serum. proliferation, % at 10 µM. 330,000 tested, 0.29% active;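 active = compounds whose signal lies at least 3.5 SD above the mean of all wells on their plate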
Myeloid diff 2: compounds promoting myeloid differentiation. ER-HoxA9 myeloid progenitors, lysozyme-GFP differentiation, flow cytometry. calls only at 10 µM. 360,000 tested, 1% active. AID 624256;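 active = normalized GFP-positive differentiation at or above the plate's own cutoff, the solvent-only control mean plus 3 SD; inconclusive = no clear call, values can overlap the other calls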;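 note: cells exposed to compound for four days before flow analysis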
SENP1 inh: inhibitors of human SENP1 SUMO protease catalytic domain | recombinant SENP1 catalytic domain, CyPet-SUMO1-YPet FRET cleavage | 360,000 tested, 0.21% active | inhibition, % at 10 µM | Q9P0U3 | AID 624204;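 active = inhibition at least 30% at 10 µM, raw YFP signal under a set limit, fluorescence ratio 0.5 to 1.5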
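Test system: hSENP1 catalytic domain, recombinant; Amount: 20 pM final SENP1 enzyme; Medium: Tris pH 8 buffer plus EDTA, NaCl, BME, BSA, NP40, catalase; Schedule: 50 min enzyme reaction, room temperature, light-protected; Technique: FRET fluorescence in CFP and YFP emission channels; Controls: no-enzyme wells low, DMSO-plus-enzyme wells high control.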
MT1-MMP act inh: inhibitors of human MT1-MMP activation. HT1080 RFP-PRO-GFP cells, GFP/RFP ratio fluorescence, overnight; percent of plate control window, DMSO zero. GFP/RFP ratio change, % at 20 µM. P50281. AID 651647. 360,000 tested, 0.061% active;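 active = GFP/RFP ratio change of at least 30% with cell ATP level not reduced by more than half and red fluorescence within 50% of control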
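Test system: HT1080 RFP-PRO-GFP cells; Benchmarks: DMSO and RFP-L50D-GFP cell wells; Timing: cells overnight before dosing, compound overnight, 37 °C, 5% CO2; Compound: one 20 µM compound dose with 1% DMSO; Read-out: GFP/RFP fluorescence ratio.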
NRP1-CendR mod: NRP-1/CendR interaction modulation; 360,000 tested, 0.85% active; inhibition, % at 25 µM; O14786; AID 602438; FAM-RPARPAR peptide binding to NRP-1, fluorescence polarization;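 active = inhibition or corrected inhibition above about 18%, plus a signal ratio from 0.5 to 1.5, limit read from the data, passing the limit was not always enough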
Hits are given with their value; . = inactive; ? = inconclusive; / = no result shown; + = active, no number; ! = not active in a repeat.

SMILES	DAGLB inh	MIN6 prolif	Myeloid diff 2	SENP1 inh	MT1-MMP act inh	NRP1-CendR mod
Cc1cc(Cl)ccc1OCC(=O)N1CCN(C)CC1	.	.	.	.	.	23
CCCCC1(CN2CCCC2=O)C(=O)NC(=O)NC1=O	.	.	.	.	.	23
O=C1NC(=O)N(c2ccccc2)C(=O)/C1=C/c1coc2ccc(O)cc2c1=O	.	.	+	.	.	.
COc1ccc(-n2c(/C=C/c3ccc(O)cc3)nc3ccccc3c2=O)cc1	.	.	.	.	.	.
COc1ccc(C2N(c3cc(C)on3)C(=O)C3CCCN32)cc1 (stereo unspecified)	.	.	.	.	.	.
Cc1ccc(-c2cc(-c3ccccc3)cc(-c3ccccc3)[n+]2-c2ccccc2C(=O)O)cc1	.	.	.	.	.	26
COc1cc(C=NNC(=S)Nc2ccc(S(=O)(=O)N3CCCCC3)cc2)cc(OC)c1OC	.	/	.	.	.	.
O=C(O)c1nonc1-c1nonc1C(=O)O	.	.	.	.	.	.
C[C@]12CCC3C(CC[C@H]4C[C@@H](O)CC[C@]34C)C1C[C@@H](O)[C@]2(C)O (stereo partly specified)	.	.	.	.	.	28
CCOc1ccc(N=Cc2c(O)n(Cc3ccccc3)c(=S)[nH]c2=O)cc1	.	.	.	.	.	.
NC(=O)CN1CCCC1=O	.	.	.	.	.	.
CCn1ccnc1CN1CCCC(C(=O)c2ccc(SC)cc2)C1 (stereo unspecified)	.	.	+	.	.	.
O=c1cccc2n1CC1CC2CN(S(=O)(=O)c2cc(Cl)ccc2Cl)C1 (stereo unspecified)	.	.	.	.	.	.
CC(=O)OC[C@]12CCC(C)=C[C@H]1O[C@@H]1[C@H](O)[C@@H](OC(C)=O)[C@@]2(C)[C@]12CO2	.	.	+	.	.	.
COC(=O)C1=C(c2ccc(OCc3ccccc3)cc2)C[C@@H]2CC[C@H]1N2C	.	/	.	.	.	.
Clc1cnc(Oc2ccc(Oc3ncc(Cl)cc3Cl)cc2)c(Cl)c1	.	.	.	.	.	.
CCN(CC)c1ccc(/C=C/[N+](=O)[O-])cc1	.	.	.	32	.	.
C=CCn1c(O)c(/C=C/C=Nc2ccccc2)c(=O)[nH]c1=O	.	.	.	.	.	.
CC(C)(C)C(=O)O[C@H]1CC[C@@]2(C)C(=CC(=O)C3C2CC[C@]2(C)C(=O)[C@H](O)CC32)C1 (stereo partly specified)	.	.	.	.	.	.
COC(=O)C1=C(c2ccc(F)cc2OCc2ccccc2)C[C@@H]2CC[C@H]1N2C(=O)NCc1ccccc1Cl	.	.	+	.	.	.
COc1ccc(Cn2c(N)c(C(=O)NCc3ccco3)c3nc4ccccc4nc32)cc1	.	.	+	.	.	.
O=C(C(=O)N1CCOCC1)c1cn(Cc2ccc(F)cc2)c2ccccc12	.	.	.	.	.	.
O=C1C=CC(=O)C2C1C1(Cl)C(Cl)=C(Cl)C2(Cl)C1(Cl)Cl (stereo unspecified)	.	/	.	.	.	26
CCN(CC)c1ccc(/C=C2\C(=O)NC(=S)N(C)C2=O)o1	.	.	+	86	.	.
CN(C)c1ccc(NC(=O)CN2C(=O)CN=C(c3ccccc3)c3ccccc32)cc1	.	.	+	.	.	.
SMILES	DAGLB inh	MIN6 prolif	Myeloid diff 2	SENP1 inh	MT1-MMP act inh	NRP1-CendR mod
O=[N+]([O-])/C=C/c1c(Cl)cccc1Cl	.	/	+	.	.	.
CC12CC[C@H]3[C@@H](CCC4(O)C[C@H](O)CCC34/C=N/NC(=O)c3ccc(O)cc3)C1(O)CCC2C1=CC(=O)OC1 (stereo partly specified)	.	.	.	.	.	.
Cc1cc(/C=C2\C(=O)NC(=O)N(c3ccc(Cl)cc3)C2=O)c(C)n1-c1cccc(C(=O)O)c1	.	.	.	.	.	.
CNC1CCc2cc(OC)c(OC)c(OC)c2-c2ccc(SC)c(=O)cc21 (stereo unspecified)	.	/	?	.	.	.
Cc1cc(C)cc(N2C(=O)/C(=C\c3ccc(N4CCN(C)CC4)o3)C(=O)NC2=S)c1	/	.	.	76	.	.
CCCCn1c(=O)c(C(=O)Nc2cnccn2)c(O)c2ccccc21	.	.	+	.	.	.
CN1CCC(O)(c2ccccc2)C2CCCC21 (stereo unspecified)	.	.	.	.	.	.
